# Sampled rows, rich in hits. Any-hit rate of the full collection: about 2.3%.
# CAL PDZ FP-1 – CAL PDZ peptide-binding inhibitors, primary screen, biochemical, fluorescence polarization, Cer-tagged CAL PDZ, HTS; Golgi-associated PDZ and coiled-coil motif-containing protein (Homo sapiens), Q9HD26; 0.02% of 330,000 active; AID 504414, 2011; inhibition, % at 20 µM; purified CAL PDZ, TMR-peptide fluorescence polarization, 1 h;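 active means highest replicate inhibition of at least 40%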;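 further: plate controls were DMSO neutral control wells for no effect and unlabeled competitor peptide control wells for full effect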
#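 Material – purified CerCALP PDZ construct · Detection – FP readout, S and P plane fluorescence · Measure – percent inhibition from loss of millipolarization · Controls – unlabelled peptide for full inhibition, DMSO wells as neutral · Probe or stimulus – TMR-labelled reporter peptide T*-PRC34 bound in PDZ groove · Times – 1 h at RT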
# CAL PDZ FP-2 – untagged CAL PDZ binding inhibitors, primary screen, biochemical, fluorescence polarization, HTS | purified CAL PDZ, TMR-peptide fluorescence polarization, 1 h | inhibition, % at 24.9 µM | 0.92% of 300,000 active;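 active means mean inhibition of at least 30% with at least half of replicates also reaching 30%; inconclusive means no clear call, values can overlap the other calls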;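 further: 0% = DMSO neutral control and 100% = excess unlabeled competitor peptide PRC23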
# SR-BI DiI-HDL act – activators of SR-BI mediated DiI-HDL uptake, primary screen, ldlA[mSR-BI] CHO cells, DiI fluorescence; 3 h; 100 = double the neutral-control signal; activation, % at 12.5 µM; 0.096% of 320,000 active;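 active means mean replicate activation of at least 60% and every replicate at or above 60%; inconclusive means mean or all-replicate condition met, but not both; inactive means mean below 60% and not all replicates reaching 60%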;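 further: 0% = median plate neutral-control signal and 100% = twice that signal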
#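 Material: SR-BI-overexpressing, LDLR-lacking CHO cells; schedule: compound exposure 3 h, 37 °C; reagent: DiI-labelled HDL at 10 µg/mL final; technique: bottom-read fluorescence, 550/595 nm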
# SR-BI DiI inh – inhibitors of SR-BI mediated HDL lipid uptake, primary screen, ldlA[mSR-BI] cells, fluorescence, single point; Scavenger receptor class B member 1 (Mus musculus), Q61009; ldlA[mSR-BI] CHO cells, DiI-HDL uptake fluorescence, 3 h; inhibition, % at 12.5 µM; 0.96% of 320,000 active; AID 488896, 2010;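 active means mean replicate inhibition of at least 70% and a set share of replicates each scoring 70 or more; inconclusive means meets just one of the two criteria; inactive means fails both criteria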;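 further: 0% = median of neutral control wells and 100% = median of positive control wells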
# ATG4B inhibitor – ATG4B protease inhibitors, primary screen, biochemical, fluorescence, uHTS; Cysteine protease ATG4B (Homo sapiens), Q9Y4P1; ATG4B cleavage of LC3-PLA2, NBD-HPC fluorescence, 1 h; inhibition, % at 8.33 µM; 0.51% of 340,000 active; AID 504462, 2011; in the data active means inhibition above about 40%
# Target sequence (Q9Y4P1 whole entry, looked up): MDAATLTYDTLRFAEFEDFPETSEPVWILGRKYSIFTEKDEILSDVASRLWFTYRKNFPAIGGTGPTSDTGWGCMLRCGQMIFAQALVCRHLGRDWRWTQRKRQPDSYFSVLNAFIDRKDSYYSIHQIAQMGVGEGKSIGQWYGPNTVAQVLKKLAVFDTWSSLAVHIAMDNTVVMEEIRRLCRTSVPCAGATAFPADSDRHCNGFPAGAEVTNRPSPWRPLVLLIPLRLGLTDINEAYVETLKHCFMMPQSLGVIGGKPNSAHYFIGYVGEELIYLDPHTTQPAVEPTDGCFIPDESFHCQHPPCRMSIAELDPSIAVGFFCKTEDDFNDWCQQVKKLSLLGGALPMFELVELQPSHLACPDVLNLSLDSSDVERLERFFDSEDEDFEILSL
# DiI quencher – DiI fluorescence quenching in cell-free counter-screen. AID 540326. shares compounds with SR-BI DiI inh. cell-free DiI-HDL fluorescence quenching, 30 min. AC50, µM (series often up to 35 µM), inactives show top-dose activity change, negative = quenching. 20% of 470 active;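 active means quenching, a falling signal, with AC50 below a set limit tied to the top valid dose, actives reach about 32 µM in these data; inconclusive means no clear call, values can overlap the other calls; inactive means rising signal, and the rest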
# Starred values were filed as active, the others as inactive; ? = inconclusive; · = no result given; + = active, no number.
SMILES,CAL PDZ FP-1,CAL PDZ FP-2,SR-BI DiI-HDL act,SR-BI DiI inh,ATG4B inhibitor,others
COc1cc(/C=C2\SC(=O)N(CC(=O)Nc3ccccc3F)C2=O)cc(Cl)c1O,0.2,-2.3,18.5,-18.5,1.1,
COc1cc(NC(=O)c2cc(-c3ccccc3Cl)on2)cc(OC)c1OC,0.7,-7.7,-82.7,82.7*,5.2,DiI quencher=-2.4%
C=CCNC(=O)c1ccc2c(c1)S(=O)(=O)c1ccccc1C2=O,0.2,-1.3,2.0,-2.0,0.0,
CC(=NN1CC(=O)NC1=O)c1ccc([N+](=O)[O-])o1,-0.4,-5.0,25.4,-25.4,-0.9,
CCOC(=O)CNC(=O)CSc1nnc(Cn2cnc3ccccc32)n1C,-0.7,+,29.7,-29.7,-13.5,
O=C1c2ccsc2SCCN1Cc1ccc(F)cc1,·,38.6*,-2.4,2.4,2.3,
COc1ccc(C2/C=C\CN(S(=O)(=O)c3ccc(-c4ccccc4)cc3)CC(=O)N2Cc2ccc(F)cc2)cc1 (configuration not stated),-2.3,-7.1,-81.2,81.2*,-3.1,DiI quencher=-5.2%
CC(CCc1ccccc1)NC(=O)C1CCN(C(=O)c2sccc2-n2cccc2)CC1 (configuration not stated),-1.8,0.5,-87.7,87.7*,0.6,DiI quencher=-3.2%
COc1ccc(NC(=O)CN2CCN(CC(=O)Nc3ccc(OC)c(OC)c3)CC2)cc1,1.0,·,-71.9,?,-4.2,DiI quencher=-2.2%
O=[N+]([O-])c1cnccc1Nc1ccc(Cl)cc1,-0.9,74.6*,-2.8,2.8,1.7,
CCOCc1c(C(=O)OCC(=O)Nc2ccc(C)c(S(=O)(=O)N(C)C)c2)oc2ccccc12,-2.1,-0.6,-8.2,8.2,-6.8,
C=Cc1ccc(Cn2nc(-c3ccccc3)ccc2=O)cc1,-0.6,-5.8,-6.7,6.7,-10.1,
Fc1ccc(NC(=S)NN=Cc2ccccc2Cl)cc1,-0.2,-2.5,-18.2,18.2,0.1,
COc1ccccc1CNC(=O)COC(=O)c1cccnc1SCC(=O)NCc1ccccc1OC,-5.8,83.3*,-45.2,45.2,-7.5,
Cc1ccc(S(=O)(=O)N(C)CC(=O)Nc2ccccc2N2CCCC2)cc1,-5.2,-3.6,9.5,-9.5,13.5,
COc1ccc(/C(C)=N/NC(=O)Cc2c(C)nc(C)[nH]c2=O)cc1,1.0,-0.8,5.6,-5.6,26.1,
Cc1ccc(-c2sc(-c3ccccc3)nc2CC(=O)Nc2ccccc2F)cc1,1.0,-2.0,-77.4,77.3*,-8.3,DiI quencher=4.7%
CC1=NN(C(N)=S)C(=O)C1N=Nc1ccccc1C(=O)O (configuration not stated),-0.8,·,9.4,-9.4,3.3,
COCCNC(=O)C1(C(F)(F)F)CC(CCCO)CCCO1 (configuration not stated),0.7,-1.9,5.6,-5.6,-3.7,
COc1cccc(CN(C)C(=O)C2CCN(S(=O)(=O)c3cccs3)CC2)c1OC,-1.7,1.3,-0.8,0.8,-5.6,
O=C(CCCN1C(=O)/C(=C\c2ccccc2)SC1=S)Nc1ccc(O)cc1C(=O)O,-0.5,77.0*,12.1,-12.1,10.2,
COc1ccc(C(=O)NC(=S)Nc2ccccc2N2CCOCC2)cc1Br,-0.6,1.5,-54.8,54.8,12.7,
COc1ccc2c(c1OC)OCC2C (configuration not stated),0.1,9.1,-12.0,12.0,6.3,
COC(=O)c1c(NC(=O)COC(=O)CNC(=O)c2ccco2)sc(C)c1C,-1.5,58.5*,-2.6,2.6,-8.0,
CCC(C)c1ccccc1N1CC(C(=O)Nc2ccccc2N2CCCC2)CC1=O (configuration not stated),-1.4,-1.0,-29.6,29.6,4.3,
SMILES,CAL PDZ FP-1,CAL PDZ FP-2,SR-BI DiI-HDL act,SR-BI DiI inh,ATG4B inhibitor,others
CC(C)(C)N(Cc1ccccc1)C(=O)COC(=O)CN1C(=O)NC2(CCCC2)C1=O,-1.9,1.3,-75.6,75.6*,-0.5,DiI quencher=2.0%
CC(C(=O)N1CCN(Cc2ccc3c(c2)OCO3)CC1)n1cc([N+](=O)[O-])cn1 (configuration not stated),-1.6,-8.9,·,·,-3.3,
CCOc1ccc(NC(=O)CN2CCN(CC(=O)Nc3ccc(N(C)C)cc3)CC2)cc1,-0.4,-4.3,-86.1,86.1*,-6.0,DiI quencher=-12.7%
O=C(OCc1ccccc1)N1CCC2CC1c1cc(-c3ccccc3)ccc12 (configuration not stated),-0.5,52.6*,11.4,-11.4,-3.2,DiI quencher=-0.8%
CCOc1ccc(CCNC(=O)C2CC(=O)N(c3ccccc3OCC)C2)cc1OCC (configuration not stated),-2.2,-1.2,-79.1,79.1*,-4.3,DiI quencher=-1.0%
CCN(CC)C(=O)c1sc(NC(=O)c2cccc([N+](=O)[O-])c2)c(C#N)c1C,-0.1,-1.9,-27.6,27.6,6.0,
COc1ccccc1/C=N/N(C(C)=O)c1nc(-c2ccc(F)cc2)cs1,-1.4,-1.3,-82.2,82.2*,-8.9,
Cc1nc(N2CCC(C)CC2)c2c(C)c(C(=O)Nc3ccc(C)c(F)c3)sc2n1,-1.4,-3.1,-86.7,86.7*,-7.9,
COc1ccc(-n2nc(C(=O)NCC(=O)N3CCN(c4ccccc4F)CC3)c3ccccc3c2=O)cc1,-0.7,72.8*,-21.9,21.9,-5.7,
Cc1ccc(NC(=O)CN(C)C(=O)c2n[nH]c(=O)c3ccccc23)cc1,-0.6,-0.3,-3.9,3.9,9.1,
COC(=O)[C@]1(CC(C)C)N[C@H](c2ccc(-c3cccc(Cl)c3)cc2)[C@@H]2C(=O)N(C)C(=O)[C@@H]21,-0.2,3.8,-74.4,74.4*,2.4,DiI quencher=-1.3%
COc1cc(CC(=O)NCC2CCCCC2)cc(OC)c1OC,-0.1,-5.9,-9.1,9.1,-1.3,
Cc1cc(CN(C)C(=O)C2CCC(=O)N(CCc3cccc(F)c3)C2)on1 (configuration not stated),-0.5,58.8*,12.5,-12.5,-3.6,DiI quencher=-5.7%
Cc1ccc(Sc2ncccc2C(N)=O)cc1,-0.2,-1.2,0.3,-0.3,0.0,
CCN(CC)S(=O)(=O)c1cccc(C(=O)Nc2cccc(C)c2)c1,-4.1,0.4,15.8,-15.8,-2.8,
O=C(N/N=C/C=C\c1ccccc1[N+](=O)[O-])c1ccccn1,-2.6,0.4,-34.7,34.7,-3.7,
CSc1nccc(-c2sc(SC)c(C#N)c2-c2ccccc2)n1,0.1,-4.0,-84.2,84.2*,-11.0,DiI quencher=-3.2%
COc1ccccc1C(CNC(=O)CNC(=O)c1cccc(Cl)c1)N1CCCC1 (configuration not stated),-0.2,·,-6.7,6.7,-8.5,
